The values below come from ChEMBL document CHEMBL3297671, “Identification and bioactivity of 3-epi-xestoaminol C isolated from the New Zealand brown alga Xiphophora chondrophylla” (J Nat Prod, 2014).

pIC50: −log10 of the molar value. Values after ≈ are worked out from the molar mass of the structure shown. Active and inactive are the calls of the source. The rule behind the calls is not given here.

The subject of assay [1] is Pseudomonas aeruginosa. The assay can be described thus: Antimicrobial activity against Pseudomonas aeruginosa PAO1 after 16 hrs by serial dilution method. Type of assay: functional, organism-based.
Assay [2] concerns Staphylococcus aureus. In words: Antimicrobial activity against Staphylococcus aureus ATCC 25923 assessed as compound level causing less than 2% growth after 16 hrs by serial dilution method. The class given is functional. To be noted: ATCC 25923, 16 h. In a few lines: (§1)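 Values are read from dose-response curves. No IC50 is calculated where the curve is too steep.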
The subject of assay [3] is Staphylococcus aureus. In words: Antimicrobial activity against Staphylococcus aureus ATCC 25923 after 16 hrs by serial dilution method. The class given is functional, organism-based. Particulars: ATCC 25923, 16 h.
The subject of assay [4] is HL-60. The assay can be described thus: Cytotoxicity against human HL60 cells assessed as compound level causing less than 2% growth after 48 hrs by MTT assay. The class given is functional. (Tetrazolium dyes change colour on reduction, which living cells bring about.)
The test system of assay [5] is Saccharomyces cerevisiae. In words: Antimicrobial activity against Saccharomyces cerevisiae after 16 hrs by serial dilution method. The class given is functional, organism-based. In a few lines:
as §1

The test system of assay [6] is HL-60. In words: Cytotoxicity against human HL60 cells after 48 hrs by MTT assay. The class given is functional, cell-based. To be noted: HL-60, 48 h.
A short description of assay [7]: Cytotoxicity against human HEK cells assessed as compound level causing less than 2% growth after 48 hrs by MTT assay. Type of assay: functional, HEK293.
The subject of assay [8] is Saccharomyces cerevisiae. In words: Antimicrobial activity against Saccharomyces cerevisiae assessed as compound level causing less than 2% growth after 16 hrs by serial dilution method. The class given is functional. In a few lines:
as §1

Assay [9] relates to Pseudomonas aeruginosa. In words: Antimicrobial activity against Pseudomonas aeruginosa PAO1 assessed as compound level causing less than 2% growth after 16 hrs by serial dilution method. The class given is functional.
Assay [10] is described as follows: Cytotoxicity against human HEK cells after 48 hrs by MTT assay. Type of assay: functional, cell-based. Particulars: HEK293, 48 h.
Assay [11] relates to Escherichia coli. The assay can be described thus: Antimicrobial activity against Escherichia coli ATCC 25922 assessed as compound level causing less than 2% growth after 16 hrs by serial dilution method. To be noted: ATCC 25922, 16 h. The class given is functional.
Assay [12] concerns Escherichia coli. The assay can be described thus: Antimicrobial activity against Escherichia coli ATCC 25922 after 16 hrs by serial dilution method. The class given is functional, organism-based. Particulars: ATCC 25922, 16 h.

By pIC50 is commonly meant −log10 of the IC50, conventionally taken in molar units. As to `CCCCCCCCCCC[C@H](O)[C@H](C)N`, in the assay with Pseudomonas aeruginosa [1], the IC50 result is on record as “Not Active”. Further, the MIC came out at 65.1 µM (≈ 14.9 µg/mL) in the assay on Staphylococcus aureus [2], 32.7 µM (≈ 7.5 µg/mL) with HL-60 [4], 32.7 µM (≈ 7.5 µg/mL) in assay [7] and 32.6 µM (≈ 7.48 µg/mL) in the assay with Escherichia coli [11]. In addition, the pIC50 is 4.77 in the assay with Staphylococcus aureus [3], 4.77 in the assay with Saccharomyces cerevisiae [5], 5.06 in the assay with HL-60 [6] and 4.74 in assay [10]. The MIC result with Saccharomyces cerevisiae [8] and in the assay with Pseudomonas aeruginosa [9] was “inactive” in each case.
`C[C@@H]1C[C@@H]([C@H](O)CC2CC(=O)NC(=O)C2)C(=O)[C@@H](C)C1` [CYCLOHEXIMIDE] had a pIC50 in the assay on Saccharomyces cerevisiae [5] of 7.40. Besides, the MIC in the assay on Saccharomyces cerevisiae [8] stood at 1 µM (≈ 0.281 µg/mL).
Regarding `CN(C)[C@@H]1C(O)=C(C(N)=O)C(=O)[C@@]2(O)C(O)=C3C(=O)c4c(O)cccc4[C@@](C)(O)[C@H]3C[C@@H]12` [TETRACYCLINE], the pIC50 in the assay on Pseudomonas aeruginosa [1] (Pseudomonas aeruginosa, PAO1, 16 h, read-out: IC50) was 3.84; with Staphylococcus aureus [3], 5.24; in the assay on Escherichia coli [12] it was 4.58. Besides, the MIC with Staphylococcus aureus [2] is 62.5 µM (≈ 27.8 µg/mL); with Pseudomonas aeruginosa [9] (PAO1, 16 h), > 500 µM; in the assay on Escherichia coli [11], ≥ 500 µM.
